Among the data in the RNAGym collection of RNA variant scans (doi:10.1101/gad.245936.114) are nonsense suppression values, retold here.

Variants at the floor of the assay were thinned out.

The chains are these.
B1: tRNA (parent)
chain: CUCUCGGUAGCCAAGUUGGUUUAAGGCGCAAGACUUUAAUUUAUCACUACGAAAUCUUGAGAUCGGGCGUUCGACUCGCCCCCGGGAGAUUUUUUCCUCGAGCAA

Variants of B1 are the subject of the data set. Put plainly: nonsense suppression (GFP-seq) (ratio to wild type); higher = more function; SUP4oc tRNA, yeast GFP reporter sort-seq. A digest of the protocol: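 Sorted GFP/RFP bins of yeast were each Illumina-sequenced with a phred ≥30 cutoff; the cells held a genome-integrated ochre-suppressor tRNA variant from a library with ~3% random mutations, a galactose-driven GFP ochre reporter, and RFP. Culture was in raffinose/galactose medium containing 80 mg/L adenine. Nonsense suppression, termed GFPSEQ, is the median GFP/RFP of the bins weighted by each variant's estimated cell share per bin, relative to the unmutated parent tRNA, for variants reaching ≥100 reads and ≥30 cells.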
With CACUCGGUAGCCAAGUUGGUUUAAGGCGCAAGACUUUAAUUUAUCACUACGAAAUCUUGAAAUCGGGCGUUCGACUCGCCCCCGGGAGAUUUUUUCCUCGAGCAA, the nonsense suppression turned out to be 0.0448.
UUCUCGGUAGCCAAGUUGGUUUAAGGCGCAAGACAUUAAUUUAUCACUACGAAAUCUUGAGAUCGGGCGUUCGACUAGCCCCCUGGAGAUUUUUUCCUCGAGCAA: the nonsense suppression was at most 0.026.
With CACUCGGUAGCCAAGUUGGUUGAAGGCGAAAGAAUUUAAUUUAUCACUACGAAAUCUUGAGAUCGGGCGUUCGACUCGCCCCCGGGAGAUUUUUUCCUCGAGCAA, the nonsense suppression worked out at 0.221.
In the case of CACUCGGUAGCCAAGUUGGUUUAAGGCGCAAGACUUUAAUUUAUCACUACGAAAUCUUGAGAUCGGGUGUUCGACUCGCCCCCGGGAGAUUUUUUCCUCGAGCAA, the nonsense suppression is 0.18.
On to CACUCGGUAGCCAAGUUGGUUUAAGGUGCAGGACUUUAAUUUAUCACUACGAAAUCCUGAGAUCGGGCGUUCGACUCGCCCCCGGGAGAUUUUUUCCUCGAGCAA, for which the nonsense suppression was at most 0.026.
For the variant CACUCGGUAGCCAAGUUGGUUUAGAGCGCAAGACUUUAAUUUAUCACUACGAAAUCUUGAGAUCGGGCGUUCGACUCGCCCCCGGGAGAUUUUUUCCUCGAGCAA, the nonsense suppression was at most 0.026.
CACCCGGUAGCCAAGCUGGUUUAAGGCGCAAGACUUUAAUUUAUCACUACGAAAUCUUGAGAUCGGGCGUUCGACUCGCCCCCGGGAGAUUUUUUCCUCGAGCAA: the nonsense suppression was determined as 0.0971.
Regarding CACUCGGUAGCCAAGUUGGUUUAAGGCGCAAGAUUUUAAUUUAUCACUACGAAAUCUUGAGAUCGGGCGUUCGACUCGCCCCCGGGAGAUUUUUUCCUCGAGCAA, the nonsense suppression was at most 0.026.
Turning to CACUCGGUAGCCAAGUUGGUUUAAGGCGCAAGACUUUAAUUUAUCACUACGAAAUCUUGAGAUCGGGCGUUCGACUCGCCCCCGGAAGAUUUUUUCCUCGAGCAA, the nonsense suppression is at most 0.026.
For the variant CACUCGGUAGCCAAGUUGGUUUAAGGCGCAAGACUUUAAUUUAUCACUACGAAAUCUUGAGAUCGGGCGUUCGACUCGCCCCCAGGAGGUUUUUUCCUCGAGCAA, the nonsense suppression was at most 0.026.
Regarding UUCUCGGUAGCCAAGUUGGUUUAAGGCGCAAGACUUUAAUUUAUCACUACGAAAUCUUGAGAUCGGGCGUGCGACUCGCCCCCGGGAGAUUUUUUCCUCGAGCAA, the nonsense suppression was at most 0.026.
In the case of CACUCGGUAGCCAAGUUGGUUUAAGGCGCAAGACUUUAAUUUAUCACUACGAAAUCUUGAGAUCGGGCGUUCAACUCGCCCCCGGGAGAUUUUUUCCUCGAGCAA, the nonsense suppression turned out to be 0.0508.
The value for CACUCGGUAGCCAAGUUGGUUUAAGGCGCAAGGCUUUAAUUUAUCACUACGAAAUCUUGAGAUCGGGCGUUCGACUCGCCCCCGGGAGAUUUUUUCCUCGAGCAA was at most 0.026; that for UUCUCGGUAGCCAAGUUGGUUUAAGGCGCAAGACUUUAAUUUAUCACUACGAAAUCUUGAGAUCGGGCCUUCCACUCGCCCCCGGGAGAUUUUUUCCUCGAGCAA was at most 0.026; that for UUCUCGGUAGCCAAGUGGGUUUAAGGCGCAAGACUUUAAUUUAUCACUACGAAAUCUUGAGAUCGGGCGUUCGACUCGCCCCCGGGAGAUUUUUUCCUCGAGCAA was at most 0.026.
The value for CACUCGGUAGCCAAGUUGCUUUAAGGCGCAAGACUUUAAUUUAUCACUACGAAAUCUUGAGAUCGGGCGUUCGACUCGCCCCCGGGAGAUUUUUUCCUCGAGCAA was at most 0.026.
The same measure for UUCUCGGUAGCCAAGUUGGUUUAAGGCGCAAGACUUUAAUUUAUCACUACGAAAUCUUGAGAUCGGGCGUUCGACUCACCCCCGGGAGAUUUUUUCCUCGAGCAA: 0.0525; for CACUCGGUAGCCAAGUUGGUUUAAGGCGCUAGACUUUAAUUUAUCACUACGAAAUCUUGAGAUCGGGCGUUCGACUCGCCCCCGGGAGAUUUUUUCCUCGAGCAA: 0.031.
With CACACGAUAGCCAAGUUGGUUUAAGGCGCAAGACUUUAAUUUAUCACUACGAAAUCUUGAGAUCGGGCGUUCGACUCGCCCCCGGGAGAUUUUUUCCUCGAGCAA, the nonsense suppression was at most 0.026.
UGCUCGGUAGCCAAGUUUGUUUAAGGCGCAAGACUUUAAUUUAUCACUACGAAAUCUUGAGAUCGGGCGUUCGACUCGCCCCCGGGAGAUUUUUUCCUCGAGCAA: the nonsense suppression was at most 0.026.
As to CACUCGGUAGCCAAGUUGGUUUAAGGCGCACGACUUUAAUUUAUCACUACGAAAUCUUGAGCUCGGGCGUUCGACUCUCCCCCGGGUGAUUUUUUCCUCGAGCAA, the nonsense suppression is at most 0.026.
The value for CACUCGGUAGCCAAGUUGGUUUAAGGCGCAAGACUUUAAUUUAUCACUACGAAAUCUUGAGAUCGGGCGUUCGACUCGCCUCCGGGAGAUUUUUUCCUCGAGCAA was 0.0376; that for CACUCGGUAGCCAAGUUGGUUUAAGGCGCAAGACUUUAAUUUAUCACUACGAAAUCUUGAGAUCCGGCGUUCGACUCGCCCCCGGGAGAUUUUUUCCUCGAGCAA was at most 0.026; that for UUCUCGGUAGCCAAGUCGGUUUAAGGCGCAAGACUUUAAUUUAUCACUACGAAAUCUUGAGAUCGGGCGUUCGACUCGCCGCCGGGAGAUUUUUUCCUCGAGCAA was at most 0.026.
For CACUCGGUAGCCAAGUUGGUUUAAGGCGCAAGAGUUUAAUUUAUCACUACGAAAUCUUGAGAUCGGGCGUUCGACUCGCCCCCGCGAGCUUUUUUCCUCGAGCAA, the nonsense suppression turned out to be 0.25.
Take CACUCGGUAGCCAAGUUGGUUUAAGGCGCAAGAAUUUAAUUUAUCACUACGAAAUCUUGAGAUCGGGCGUUCGACUCUCCCCCGGUAGAUUUUUUCCUCGAGCAA: the nonsense suppression is at most 0.026.
On to CACUCGGUAGCCAAGUUGGUUUAAGGCGAAAGACUUUAAUUUAUCACUACGAAAUAUUGUGAUCGGGCGUUCGACUCGCCCCCGGGAGAUUUUUUCCUCGAGCAA, for which the nonsense suppression is at most 0.026.
